Values joined by “and” are separate entries in the source; they are usually repeats but may differ in a detail not shown here. Equal values may be shown once.
What was measured:
Type in all cases: functional, Mus musculus
C3H 10T1/2 [1] = assay: Tested for inhibition of neoplastic transformation by measuring the transformed foci per dish at 10e-8 M
How it was run: (§1)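 C3H10T1/2 cells given 3-MCA (3 μg/mL) for 24 h, then 7 days later continuous retinoid in acetone (final 0.5%), renewed at each weekly medium change, for 4 weeks. Cultures were fixed, stained and scored for type II and III transformed foci; result as foci/dish and % of MCA-treated control. 12 dishes per group.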

C3H 10T1/2 [2] = assay: Inhibition of neoplastic transformation was measured by measuring the transformed foci per dish at 10e-6 M; how it was run: as §1
C3H 10T1/2 [3] = assay: Tested for toxicity against C3H10T1/2 cell line of murine embryo fibroblasts at 10e-8 M
How it was run: (§2)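 C3H10T1/2 cells plated at clonal density and exposed to retinoid in acetone (0.5%) for 7 days. Plating efficiency was normalized to the MCA-treated (1 day) control plating efficiency.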

C3H 10T1/2 [4] = assay: Inhibition of neoplastic transformation at a concentration of 10e-8 M; design: scale not given: the % may be the effect or the level left; how it was run: as §1
C3H 10T1/2 [5] = assay: Tested for anticancer activity by measuring the number of communicating cells using gap junctional communication assay at 10e-6 M (P>0.05)
C3H 10T1/2 [6] = assay: Inhibition of neoplastic transformation at a concentration of 10e-6 M; how it was run: as §1
C3H 10T1/2 [7] = assay: Tested for inhibition of neoplastic transformation by measuring the transformed foci per dish at 10e-10 M; how it was run: as §1
C3H 10T1/2 [8] = assay: Toxicity against C3H10T1/2 cell line of murine embryo fibroblasts at 10e-10 M; how it was run: as §2
C3H 10T1/2 [9] = assay: Tested for toxicity against C3H10T1/2 cell line of murine embryo fibroblasts at 10e-6 M; how it was run: as §2
C3H 10T1/2 [10] = assay: The compound was tested for inhibition of neoplastic transformation, at a concentration of 10e-10 M; design: scale not given: the % may be the effect or the level left; how it was run: as §1
C3H 10T1/2 [11] = assay: Tested for anticancer activity by measuring the number of communicating cells using gap junctional communication assay at 10e-6 M (P>0.001)
C3H 10T1/2 [12] = assay: Tested for anticancer activity by measuring the number of communicating cells using gap junctional communication assay at 10e-6 M
C3H 10T1/2 [13] = assay: Tested for anticancer activity by measuring the number of communicating cells using gap junctional communication assay at 10e-6 M (P>0.01)
C3H 10T1/2 [14] = assay: Tested for anticancer activity by measuring the number of communicating cells using gap junctional communication assay at 10*e-6 M (P>0.001)
C3H 10T1/2 [15] = assay: The compound was tested for inhibition of Neoplastic transformation, at a concentration of 10e-10 M; design: scale not given: the % may be the effect or the level left; how it was run: as §1
C3H 10T1/2 [16] = assay: Tested for toxicity against C3H10T1/2 cell line of murine embryo fibroblasts at 10*e-8 M; how it was run: as §2
C3H 10T1/2 [17] = assay: Inhibition of Neoplastic transformation at a concentration of 10*e-6 M; design: scale not given: the % may be the effect or the level left; how it was run: as §1
C3H 10T1/2 [18] = assay: The compound was tested for inhibition of Neoplastic transformation, at a concentration of 10*e-10 M; design: scale not given: the % may be the effect or the level left; how it was run: as §1
C3H 10T1/2 [19] = assay: Tested for toxicity against C3H10T1/2 cell line of murine embryo fibroblasts at 10 e-6 M; how it was run: as §2
C3H 10T1/2 [20] = assay: Tested for inhibition of neoplastic transformation by measuring the transformed foci per dish at 10*e-10 M; how it was run: as §1
C3H 10T1/2 [21] = assay: Inhibition of Neoplastic transformation at a concentration of 10*e-8 M; design: scale not given: the % may be the effect or the level left; how it was run: as §1
C3H 10T1/2 [22] = assay: Toxicity against C3H10T1/2 cell line of murine embryo fibroblasts at 10*e-10 M; how it was run: as §2
C3H 10T1/2 [23] = assay: Inhibition of neoplastic transformation was measured by measuring the transformed foci per dish at 10 e-6 M; how it was run: as §1
C3H 10T1/2 [24] = assay: Tested for inhibition of neoplastic transformation by measuring the transformed foci per dish at 10*e-8 M; how it was run: as §1

Compound: Cc1cc(/C=C/C=C/C(=C\C(=O)O)C(F)(F)F)c2c(C)ccc(C(C)C)cc1-2
- Foci/dish (C3H 10T1/2 [1]): 0.58
- Foci/dish (C3H 10T1/2 [2]): 0.58
- Control (C3H 10T1/2 [3]): 156%
- Control (C3H 10T1/2 [4]): 88%
- Communicating cells (C3H 10T1/2 [5]): 5.6
- Transformed foci, % of MCA-treated control (C3H 10T1/2 [6]): 88%
- Foci/dish (C3H 10T1/2 [7]): 0.58
- Control (C3H 10T1/2 [8]): 98%
- Control (C3H 10T1/2 [9]): 178%
- Control (C3H 10T1/2 [10]): 88%

Compound: O=C(O)c1ccc(/C=C/c2ccc3cccccc2-3)cc1
- Foci/dish (C3H 10T1/2 [1]): 0.33
- Foci/dish (C3H 10T1/2 [2]): 0.08
- Control (C3H 10T1/2 [3]): 147%
- Control (C3H 10T1/2 [4]): 50%
- Transformed foci, % of MCA-treated control (C3H 10T1/2 [6]): 12%
- Communicating cells (C3H 10T1/2 [11]): 7.4
- Foci/dish (C3H 10T1/2 [7]): 0.33
- Control (C3H 10T1/2 [8]): 129%
- Control (C3H 10T1/2 [9]): 67%
- Control (C3H 10T1/2 [10]): 50%

Compound: Cc1ccc2c(/C=C/c3ccc(C(=O)O)cc3)ccc(C(C)C)cc1-2
- Foci/dish (C3H 10T1/2 [1]): 0.16
- Foci/dish (C3H 10T1/2 [2]): 0
- Control (C3H 10T1/2 [3]): 75%
- Control (C3H 10T1/2 [4]): 24%
- Transformed foci, % of MCA-treated control (C3H 10T1/2 [6]): 0%
- Communicating cells (C3H 10T1/2 [11]): 9.5
- Foci/dish (C3H 10T1/2 [7]): 0.16
- Control (C3H 10T1/2 [8]): 75%
- Control (C3H 10T1/2 [9]): 66%
- Control (C3H 10T1/2 [10]): 24%

Compound: Cc1cc(/C=C/c2ccc(CO)cc2)c2c(C)ccc(C(C)C)cc1-2
- Foci/dish (C3H 10T1/2 [1]): 1.16
- Foci/dish (C3H 10T1/2 [2]): 1.09
- Control (C3H 10T1/2 [3]): 138%
- Communicating cells (C3H 10T1/2 [12]): 4.9
- Control (C3H 10T1/2 [4]): 110%
- Transformed foci, % of MCA-treated control (C3H 10T1/2 [6]): 104%
- Foci/dish (C3H 10T1/2 [7]): 1
- Control (C3H 10T1/2 [8]): 129%
- Control (C3H 10T1/2 [9]): 84%
- Control (C3H 10T1/2 [10]): 95%

Compound: CC(/C=C/C=C/c1ccc2cccccc1-2)=C(/F)C(=O)O
- Foci/dish (C3H 10T1/2 [1]): 0.08
- Foci/dish (C3H 10T1/2 [2]): 0.08
- Control (C3H 10T1/2 [3]): 120%
- Control (C3H 10T1/2 [4]): 12%
- Communicating cells (C3H 10T1/2 [13]): 8.8
- Transformed foci, % of MCA-treated control (C3H 10T1/2 [6]): 12%
- Foci/dish (C3H 10T1/2 [7]): 0.58
- Control (C3H 10T1/2 [8]): 113%
- Control (C3H 10T1/2 [9]): 78%
- Control (C3H 10T1/2 [10]): 88%

Compound: Cc1cc(/C=C/c2ccc(C(=O)O)cc2)c2c(C)ccc(C(C)C)cc1-2
- Foci/dish (C3H 10T1/2 [1]): 0.42
- Foci/dish (C3H 10T1/2 [2]): 0
- Control (C3H 10T1/2 [3]): 94%
- Control (C3H 10T1/2 [4]): 40%
- Transformed foci, % of MCA-treated control (C3H 10T1/2 [6]): 0%
- Communicating cells (C3H 10T1/2 [11]): 18.3
- Foci/dish (C3H 10T1/2 [7]): 1.54
- Control (C3H 10T1/2 [8]): 119%
- Control (C3H 10T1/2 [9]): 67%
- Control (C3H 10T1/2 [10]): 146%

Compound: CC(/C=C/C=C/c1cc(C)c2cc(C(C)C)ccc(C)c1-2)=C\C=O
- Foci/dish (C3H 10T1/2 [1]): 1
- Foci/dish (C3H 10T1/2 [2]): 1.25
- Control (C3H 10T1/2 [3]): 129%
- Communicating cells (C3H 10T1/2 [12]): 5.7
- Control (C3H 10T1/2 [4]): 95%
- Transformed foci, % of MCA-treated control (C3H 10T1/2 [6]): 119%
- Foci/dish (C3H 10T1/2 [7]): 1.16
- Control (C3H 10T1/2 [8]): 115%
- Control (C3H 10T1/2 [9]): 125%
- Control (C3H 10T1/2 [10]): 110%

Compound: C/C(=C\c1ccc(C(=O)O)cc1)c1ccc2c(c1)C(C)(C)CCC2(C)C
- Foci/dish (C3H 10T1/2 [1]): 0
- Foci/dish (C3H 10T1/2 [2]): 0
- Control (C3H 10T1/2 [3]): 83% and 91%
- Control (C3H 10T1/2 [4]): 0%
- Communicating cells (C3H 10T1/2 [14]): 18.5
- Control (C3H 10T1/2 [15]): 0%
- Transformed foci, % of MCA-treated control (C3H 10T1/2 [6]): 0%
- Communicating cells (C3H 10T1/2 [11]): 21.2
- Foci/dish (C3H 10T1/2 [7]): 0
- Control (C3H 10T1/2 [8]): 95% and 96%
- Control (C3H 10T1/2 [9]): 80% and 85%
- Control (C3H 10T1/2 [10]): 0%

Compound: Cc1cc(/C=C/C=C/c2ccc(C(=O)O)cc2)c2c(C)ccc(C(C)C)cc1-2
- Foci/dish (C3H 10T1/2 [1]): 0.33
- Foci/dish (C3H 10T1/2 [2]): 0.5
- Control (C3H 10T1/2 [3]): 94%
- Communicating cells (C3H 10T1/2 [12]): 2.9
- Control (C3H 10T1/2 [4]): 50%
- Transformed foci, % of MCA-treated control (C3H 10T1/2 [6]): 75%
- Foci/dish (C3H 10T1/2 [7]): 0.33
- Control (C3H 10T1/2 [8]): 89%
- Control (C3H 10T1/2 [9]): 98%
- Control (C3H 10T1/2 [10]): 50%

Compound: Cc1ccc(C(C)C)cc2c(C)c(/C=C/c3ccc(C(=O)O)cc3)cc1-2
- Foci/dish (C3H 10T1/2 [1]): 0.16
- Foci/dish (C3H 10T1/2 [2]): 0.16
- Control (C3H 10T1/2 [3]): 129%
- Control (C3H 10T1/2 [4]): 24%
- Communicating cells (C3H 10T1/2 [13]): 7.2
- Transformed foci, % of MCA-treated control (C3H 10T1/2 [6]): 24%
- Foci/dish (C3H 10T1/2 [7]): 0.16
- Control (C3H 10T1/2 [8]): 96%
- Control (C3H 10T1/2 [9]): 84%
- Control (C3H 10T1/2 [10]): 24%

Compound: CC(/C=C/C=C/c1cc(C)c2cc(C(C)C)ccc(C)c1-2)=C\C(=O)O
- Control (C3H 10T1/2 [16]): 120%
- Control (C3H 10T1/2 [17]): 76%
- Control (C3H 10T1/2 [18]): 103%
- Control (C3H 10T1/2 [19]): 89.1%
- Foci/dish (C3H 10T1/2 [20]): 1.08
- Communicating cells (C3H 10T1/2 [14]): 9.1
- Control (C3H 10T1/2 [21]): 120%
- Control (C3H 10T1/2 [22]): 116%
- Foci/dish (C3H 10T1/2 [23]): 0.8
- Foci/dish (C3H 10T1/2 [24]): 1.27

Compound: Cc1cc(/C=C/c2ccc(C=O)cc2)c2c(C)ccc(C(C)C)cc1-2
- Foci/dish (C3H 10T1/2 [1]): 1.75
- Foci/dish (C3H 10T1/2 [2]): 0.91
- Control (C3H 10T1/2 [3]): 174%
- Control (C3H 10T1/2 [4]): 166%
- Communicating cells (C3H 10T1/2 [13]): 8.7
- Transformed foci, % of MCA-treated control (C3H 10T1/2 [6]): 87%
- Foci/dish (C3H 10T1/2 [7]): 1.5
- Control (C3H 10T1/2 [8]): 142%
- Control (C3H 10T1/2 [9]): 58%
- Control (C3H 10T1/2 [10]): 143%

Compound: CC(/C=C/C=C/c1cc(C)c2cc(C(C)C)ccc(C)c1-2)=C\CO
- Foci/dish (C3H 10T1/2 [1]): 1.5
- Foci/dish (C3H 10T1/2 [2]): 1.18
- Control (C3H 10T1/2 [3]): 120%
- Control (C3H 10T1/2 [4]): 142%
- Communicating cells (C3H 10T1/2 [5]): 8.8
- Transformed foci, % of MCA-treated control (C3H 10T1/2 [6]): 112%
- Foci/dish (C3H 10T1/2 [7]): 1.5
- Control (C3H 10T1/2 [8]): 125%
- Control (C3H 10T1/2 [9]): 89%
- Control (C3H 10T1/2 [10]): 142%

Compound: CC(/C=C/c1cc(C)c2cc(C(C)C)ccc(C)c1-2)=C\C=C\C(C)=C\C(=O)O
- Foci/dish (C3H 10T1/2 [1]): 0.4
- Foci/dish (C3H 10T1/2 [2]): 0.5
- Control (C3H 10T1/2 [3]): 151%
- Communicating cells (C3H 10T1/2 [12]): 1.55
- Control (C3H 10T1/2 [4]): 61%
- Transformed foci, % of MCA-treated control (C3H 10T1/2 [6]): 75%
- Foci/dish (C3H 10T1/2 [7]): 0.4
- Control (C3H 10T1/2 [8]): 94%
- Control (C3H 10T1/2 [9]): 178%
- Control (C3H 10T1/2 [10]): 61%
